Results collected from several papers.
Protocols differ between the studies behind these lines.
Cell line: HepG2
Observed: cell growth or viability

Nc1c(C(=O)Nc2cccnc2)sc2nc(-c3ccccc3)cc(C(F)(F)F)c12
IC50 (72 h): > 100 µM

CN[C@@H]1C[C@H]2O[C@@](C)([C@@H]1OC)n1c3ccccc3c3c4c(c5c6ccccc6n2c5c31)C(=O)NC4
IC50: 0.0383 µM

N=C(CC(O)c1cc2c(F)cc(F)cc2c2cc(C(F)(F)F)ccc12)Nc1ccccc1I (centres unmarked)
IC50 (neutral red; 24 h): 160 µM

COc1ccc(-c2cc(C(F)(F)F)c3c(N)c(C(=O)N4CCCC4)sc3n2)cc1
IC50 (72 h): > 50 µM

Fc1ccc2c(-c3nc(Cc4ccccc4)cs3)nn(Cc3ccc(Cl)cc3Cl)c2c1
IC50 (48 h): 25.1 µM

N=C(CC(O)c1cc2c(F)cc(F)cc2c2cc(C(F)(F)F)ccc12)Nc1ccc(-c2ccc(F)cc2)cc1 (centres unmarked)
IC50 (neutral red; 24 h): 10.5 µM

Nc1c(C(=O)N2CC(F)(F)C2)sc2ncccc12
IC50 (72 h): > 100 µM

CC(C)=CCC[C@](C)(O)[C@H]1CC[C@]2(C)[C@@H]1[C@H](O)C[C@@H]1[C@@]3(C)CC[C@H](O)C(C)(C)[C@@H]3[C@@H](O[C@@H]3O[C@H](CO)[C@@H](O)[C@H](O)[C@H]3O)C[C@]12C
IC50 (CCK-8; 24 h): 32 µM

C#CCn1c(C(=O)/C=C/c2ccc(F)cc2)nc2ccccc21
IC50 (LDH; 48 h): 1.72 µM

CC1=C(O)C(=O)C=C2C1=CC=C1[C@@]2(C)CC[C@@]2(C)[C@@H]3C[C@](C)(C(=O)O)CC[C@]3(C)CC[C@]12C
IC50 (CCK-8; 24 h): 2.53 µM

COc1cc(NC(=N)CC(O)c2cc3c(F)cc(F)cc3c3cc(C(F)(F)F)ccc23)ccc1Br (centres unmarked)
IC50 (neutral red; 24 h): 15.3 µM
